bCat nuc transl – modulators of beta-catenin nuclear translocation, primary screen, imaging, HeLa cells, immunofluorescence, high-content. nuclear translocation activity, % at 5 µM. actives 0.3% (n = 190,000);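 active = nuclear translocation activity above 50% at 5 µM, with a well cell count of 50 or more; inconclusive = wells under 50 cells across six images, flagged as toxic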;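 note: per-cell ratio of nuclear to cytoplasmic median beta-catenin stain intensity; plate controls were DMSO negative control for no effect and GSK-3 inhibitor IX positive control for full effect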
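Test system: human HeLa cells, endogenous beta-catenin. Times: 24 h compound exposure, 37°C. Measured by: beta-catenin immunofluorescence imaging with DAPI.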
Autophagy mod – autophagy modulators in MEF cells, primary screen, imaging, high-content, MEF GFP-LC3; MEF GFP-LC3 puncta imaging; test concentration mostly 10 µM; calls only at 10 µM (by protocol); actives 0.98% (n = 190,000); AID 463193, 2010;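 active = percentage of spot-positive cells more than 3 SD above its plate mean, without a fluorescence outlier flag or 80% toxicity; inconclusive = no clear call, values can overlap the other calls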;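 note: spot-positive cell cutoff set from DMSO-treated cells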
MT stabilize HCS – microtubule stabilizers in HeLa cells, primary screen, imaging, high-content imaging; HeLa tubulin immunostaining HCS, 24 h; share of cells brighter than vehicle mean+2SD; % tubulin-high responders, % at 10 µM; actives 0.83% (n = 200,000); AID 2205, 2009;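 active = plate Z-score above 3 for both tubulin-high and condensed-nucleus cell shares, with cell loss under 80%, at 10 µM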;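 note: anti alpha tubulin signal scored within the nucleus-defined area of each cell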
Insulin prom up – insulin promoter activators in MIN6 cells, imaging, high-content screening, mouse beta cells; MIN6 insulin promoter-GFP reporter; active compounds read high; z-score at 5 µM; actives 0.3% (n = 190,000);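 active = z-score above 3 at 5 µM with at least 500 cells counted in the well; inconclusive = wells under 500 cells, flagged as cytotoxic or low count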
Dynein cargo inh – inhibitors of GR-EGFP nuclear translocation, primary screen, dynein cargo transport inhibitor project, imaging, high-content, 3617.4 mouse cells. AID 1381, 2008. test concentration mostly 20 µM; stimulated with dexamethasone, 1 µM; active compounds read low. actives 0.47% (n = 220,000). z-score, hits read low;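 active = plate z-score of nuclear minus cytoplasmic receptor signal below a set negative limit, without overly bright fluorescence or cell loss, cut at about -3.5 in these data, passing the limit was not always enough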;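 note: z-score of nuclear minus cytoplasmic ring GR-EGFP intensity difference per well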
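Buffer or medium: tet-free, stripped-serum medium; Also added: dexamethasone, 1.0 µM final; Technique: high-content fluorescence imaging after fixation; Times: 48 h induction, 1 h compound, 30 min dex at 37 °C; Read-out: per-cell GR-EGFP intensity, nucleus versus surrounding cytoplasmic ring, well-averaged.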
Dynein inh conf – dynein cargo transport inhibitors, GR-EGFP translocation, confirmation, imaging, high-content imaging, GR-EGFP cells. shares compounds with Dynein cargo inh. 3617.4 GR-EGFP nuclear translocation imaging, dexamethasone-induced. calls only at 20 µM. actives 69% (n = 1,000);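 active = inhibition of receptor movement into the nucleus at or above a set limit in both runs, with normal cell brightness and cell count; inconclusive = limit reached in only one run, brightness and count normal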;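 note: dexamethasone at 1 µM final in well for 30 min; nuclear minus cytoplasmic GR-EGFP mean intensity difference in channel 2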
* hit, by the source's call; i = inactive; ? = inconclusive; . = not tested or not shown; + = active, no number. In the library only some 2.3% were active in any assay of this set; here they are far more common.

SMILES | bCat nuc transl | Autophagy mod | MT stabilize HCS | Insulin prom up | Dynein cargo inh | Dynein inh conf
Cc1ccc(C2=NOC(=O)/C2=C\C=C\c2ccccc2)cc1 | 3 | i | 6 | 0.55 | -5.6* | +
Cc1ccc(NC(=O)COc2ccccc2C(=O)NCCN(C)C)cc1 | 0 | i | 3 | 0.31 | -0.22 | .
COc1ccc(C(=O)NCCCOc2cccc(NC(C)=O)c2)cc1 | -1 | . | . | -0.43 | 0.019 | .
CN1CCN(Cc2nc3ccccc3c(=O)n2Cc2nc(-c3ccc([N+](=O)[O-])cc3)cs2)CC1 | -2 | i | 10 | -0.43 | -3.7* | i
COc1ccc(-c2c(N)n[nH]c2C)cc1OC | -3 | i | 6 | 0.6 | -0.28 | .
CC1(C)CC(=O)C2=C(C1)Oc1nc3ccccc3cc1C2C(C#N)C#N (centres undefined) | -1 | i | 5 | 0.46 | -4.4* | +
O=C1c2cc([N+](=O)[O-])cc3cc([N+](=O)[O-])cc(c23)C(=O)N1c1ccccn1 | 3 | i | 4 | -0.34 | -3.5* | i
N#Cc1ccccc1Cn1cc(/C=C/[N+](=O)[O-])c2ccccc21 | 0 | i | 11 | 1.4 | -4.7* | +
CCN1CCN(C2=C(Cl)C(=O)N(Cc3ccccc3)C2=O)CC1 | -2 | i | 3 | -0.17 | -4.7* | +
Cc1ccccc1CC1S/C(=N/N=C/c2ccco2)NC1=O (centres undefined) | 2 | . | . | . | -0.19 | .
COc1cc(C(Nc2ccccn2)c2ccc3ccc(C)nc3c2O)cc(OC)c1O (centres undefined) | 7 | i | 3 | -0.09 | -3.6* | +
O=c1[nH]c2ccsc2c(=O)n1CCO | 1 | . | . | 0.62 | -0.63 | .
Cc1c(NC(=O)Nc2ccc(Cl)cc2)c(=O)n(-c2ccccc2)n1C | -1 | i | 5 | 0.07 | -1.4 | .
CCCCOC(=O)CCCN1C(=O)/C(=C2\SC(=S)N(CCCC(=O)OCCCC)C2=O)SC1=S | 0 | . | . | -0.5 | -0.42 | .
N#CC1=C(N)C(C#N)(C#N)C(c2cccnc2)C2CN(C(=O)OCc3ccccc3)CC=C12 (centres undefined) | -2 | i | 2 | -0.36 | -0.15 | .
COc1ccc(C2=CC(c3ccc(OC)c(OC)c3)n3nnnc3N2)c(OC)c1 (centres undefined) | 1 | i | 3 | -3 | -0.79 | .
Cc1ccc(-c2csc(NC(=O)Cc3ccc(F)cc3)n2)o1 | 2 | i | 3 | . | -3.9* | i
CC(=O)OCCCNc1cc(Sc2ccc(C)cc2)c2nonc2c1[N+](=O)[O-] | 1 | i | 3 | -0.19 | -4.6* | i
CC1(C)CC(=O)C(C2C3=C(CC(C)(C)CC3=O)Oc3ccccc32)C(=O)C1 (centres undefined) | 0 | . | . | 0.1 | -1.1 | .
Cn1cc(/C=C2\SC(=S)N(NC(=O)c3ccccc3)C2=O)c2ccccc21 | 1 | i | 14 | . | 1.3 | .
N/C(=C\C(=O)c1cc(Cl)ccc1O)C(Cl)(Cl)Cl | 0 | . | . | -0.09 | -5* | +
CC(=O)Oc1ccc(OC(C)=O)c(SCCCCCCl)c1 | 1 | i | 5 | -3.5 | -4.6* | +
Cc1cc(C2=CC(C)(c3cc(C)oc3C)Nc3nc(C(F)(F)F)nn32)c(C)o1 (centres undefined) | 0 | i | 4 | . | -6.1* | +
COc1ccc(C(=O)N2c3ccccc3C=CC2C#N)cc1 (centres undefined) | -1 | i | 5 | . | -0.99 | .
CCOc1ccccc1N1C(=O)CC(Sc2n[nH]c(-c3ccccc3)n2)C1=O (centres undefined) | -4 | i | 1 | -0.02 | -4.1* | +
CN(C)c1ccc(/C=C/C(=O)c2cccc(Br)c2)cc1 | 0 | + | 14* | 2.9 | -13 | +
Cc1nn(CC(=O)NCc2ccco2)c(C)c1[N+](=O)[O-] | 2 | . | . | -0.12 | 0.31 | .
CC(C)Cc1nc2oc3c(Cl)ncnc3c2c2c1CCCC2 | 0 | . | . | 0.69 | -5.7* | +

Assay outcomes (PubChem BioAssay)
